Tests used:
Format in all cases: functional
Rattus norvegicus [1] = test: Hypocholesterolemic activity in Sprague-Dawley rat assessed as serum cholesterol level at 1 mg/kg/day, po administered via intubation measured on day 16 by Liebermann-Burchard method relative to control
In short: (§1)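 Male Sprague-Dawley rats given compound homogenized in 1% CMC once daily at 11:00 a.m. by oral intubation needle (0.2 cc), doses calculated on weekly body weights; tail-vein blood drawn 24 h after last dose; nonhemolyzed serum (30 μ) assayed by modified Liebermann-Burchard method; N = 8; % of control, mean ± SD; Student's t test.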

Rattus norvegicus [2] = test: Hypocholesterolemic activity in Sprague-Dawley rat assessed as serum cholesterol level at 5 mg/kg/day, po administered via intubation measured on day 16 by Liebermann-Burchard method relative to control; in short: as §1
Rattus norvegicus [3] = species: Rattus norvegicus; test: Disruption of rat liver cell membrane assessed as unlysed cells at 10 mg per gram of tissue measured at 15 mins (reference value: 91 +/- 6%)
In short: (§2)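 Rat liver 10% homogenate in 0.25 M sucrose + 0.001 M EDTA, pH 7.2, incubated at 37°C with Hanke's buffer pH 7.2 and drug suspended in 1% CMC (dose as mg drug per g wet liver); turbidity read as absorbance at 660 nm over 0–4 hr, falling absorbance taken as lysis; expressed as % unlysed cells; vehicle 1% CMC control.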

Rattus norvegicus [4] = species: Rattus norvegicus; test: Disruption of rat liver cell membrane assessed as unlysed cells at 5 mg per gram of tissue measured at 30 mins (reference value: 93 +/- 7%); in short: as §2
Rattus norvegicus [5] = species: Rattus norvegicus; test: Disruption of rat liver cell membrane assessed as unlysed cells at 25 mg per gram of tissue measured at 1 hr (reference value: 90 +/- 4%); in short: as §2

SMILES: CCCCCCCCCCCCCCC(C)=O
- Activity (Rattus norvegicus [1]): 71%
- Activity (Rattus norvegicus [2]): 67%
- Activity (Rattus norvegicus [3]): 96%
- Activity (Rattus norvegicus [4]): 93%
- Activity (Rattus norvegicus [5]): 92%

From ChEMBL document CHEMBL3272112, “Cycloalkanones. 8. Hypocholesterolemic activity of long-chain ketones related to pentadecanone” (J Med Chem, 1976)
